According to PubChem BioAssay:
Active and inactive are the calls of the source.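 Rule for the calls, unless noted: active = GFP response above 150% of the DMSO level; inconclusive = fewer than 70 events counted for a yeast strain; inactive = the rest.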

Legend:
[1] = RPL19A-GFP modulators, yeast TOR pathway, confirmation, cell-based, S. cerevisiae, flow cytometry, cherry picks, mother/daughter gates (AID 2270;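 active = GFP response below 50% of the DMSO control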); settings: S. cerevisiae RPL19A-GFP strain, 3 h, at 10 µM, stronger effect = lower value, 100 = same GFP as DMSO wells
[2] = LAP4-GFP expression modulators in yeast, confirmation, cell-based, cherry picks, flow cytometry, mother/daughter gates (AID 2271;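 active = GFP response above 150% of the DMSO control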;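 note: ratio of sample to DMSO plate mean so 100% equals DMSO level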); settings: S. cerevisiae LAP4-GFP strain, 3 h, at 10 µM, stronger effect = higher value, 100 means same as DMSO control
In short: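 Test system: GFP-fusion yeast strain. Medium: synthetic complete (SC) yeast growth medium. Timing: 3 h treatment at 30 °C with rotation. Measured by: GFP by flow cytometry. Control set: positive rapamycin (400 ng/mL), negative DMSO.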

[3] = modulators of MEP2-GFP levels in yeast, confirmation, S. cerevisiae, flow cytometry GFP, cherry picks (AID 2272;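 active = GFP response above 150% of the DMSO control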;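 note: ratio of well signal to plate DMSO mean so 100% equals DMSO level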); settings: S. cerevisiae MEP2-GFP strain, 3 h, at 10 µM, stronger effect = higher value
[4] = AGP1-GFP expression modulators, hit retest, confirmation, cell-based, flow cytometry, S. cerevisiae, cherry picks (AID 2273);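 note: median GFP channel fluorescence over the whole cell population gate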; settings: S. cerevisiae AGP1-GFP strain, 3 h, at 10 µM
[5] = modulators of CIT2-GFP expression in yeast, confirmation, S. cerevisiae, GFP fusion, cherry picks, mother/daughter gates (AID 2274); settings: S. cerevisiae CIT2-GFP strain, flow cytometry, 3 h, at 10 µM, stronger effect = higher value
[6] = measured here: daughter cell gate
[7] = measured here: mother cell gate
[8] = measured here: daughter cell gate response
[9] = measured here: mother cell gate response

SMILES | GFP response vs DMSO [1] | GFP response vs DMSO [1, 6] [%] | GFP response vs DMSO [1, 7] [%] | GFP response relative to DMSO [2] | GFP response relative to DMSO [2, 8] [%] | GFP response relative to DMSO [2, 9] [%] | GFP response vs DMSO [3] | GFP response, % of DMSO [4] | GFP response, % of DMSO [5] | GFP response, % of DMSO [5, 6] [%] | GFP response, % of DMSO [5, 7] [%]
O=C1Nc2ccc(Br)cc2/C1=C/C(=O)c1ccc2c(c1)OCO2 | 101% (inactive) | 99.4 | 98.9 | 125% (inactive) | 117 | 130 | 105% (inactive) | 94.5% (inactive) | 101% (inactive) | 101 | 96.1
C=CCOc1cccc(C(=O)/C=C2/C(=O)Nc3ccccc32)c1 | 102% (inactive) | 97.9 | 98.8 | 114% (inactive) | 107 | 117 | 112% (inactive) | 105% (inactive) | 102% (inactive) | 103 | 98.1
COc1cccc(OCC(=O)N2CCCc3ccccc32)c1 | 97.8% (inactive) | 97 | 97.1 | 101% (inactive) | 105 | 102 | 99.3% (inactive) | 100% (inactive) | 95.8% (inactive) | 97.6 | 94.9
COc1cccc(-c2nnc(NC(=O)c3ccc(S(=O)(=O)N4CC(C)OC(C)C4)cc3)o2)c1 (stereo not drawn) | 103% (inactive) | 103 | 102 | 95.7% (inactive) | 94.2 | 96.2 | 109% (inactive) | 100% (inactive) | 100% (inactive) | 97.4 | 99.3
COc1ccc(-c2csc(NC(=O)c3ccco3)n2)cc1 | 98.4% (inactive) | 96.7 | 97.8 | 109% (inactive) | 102 | 109 | 104% (inactive) | 91.9% (inactive) | 99.3% (inactive) | 100 | 96.8
O=C(Nc1c2c(nn1-c1ccccc1)CS(=O)C2)c1ccco1 (stereo not drawn) | 96.5% (inactive) | 97.3 | 95 | 92.9% (inactive) | 96 | 95.4 | 99.3% (inactive) | 100% (inactive) | 97.2% (inactive) | 99.3 | 96
CS/C(N)=N/N=C/c1ccc2c(c1)OCO2 | 97.8% (inactive) | 98.9 | 97.7 | 106% (inactive) | 102 | 108 | 100% (inactive) | 102% (inactive) | 103% (inactive) | 103 | 102
Cc1noc(/C=C/c2ccccn2)c1[N+](=O)[O-] | 95.6% (inactive) | 96.1 | 90.8 | 139% (inactive) | 132 | 142 | 99% (inactive) | 96.7% (inactive) | 90.1% (inactive) | 97.4 | 84.6
Cc1ccc(S(=O)(=O)N(CC(=O)NCc2ccncc2)Cc2ccccc2F)cc1 | 97.6% (inactive) | 97.1 | 98.5 | 99.2% (inactive) | 99.2 | 97.2 | 105% (inactive) | 102% (inactive) | 103% (inactive) | 101 | 102
COc1ccc(NC(=O)/C(C#N)=C/c2ncc([N+](=O)[O-])n2C)c(OC)c1 | 97.2% (inactive) | 95.1 | 99.8 | 151% (active) | 138 | 162 | 169% (inactive) | 99.5% (inactive) | 134% (inactive) | 132 | 136
Cc1ccc(-c2nnn(CC(=O)N(CC(=O)NC3CCCC3)c3ccc(F)cc3)n2)o1 | 97.4% (inactive) | 98.4 | 96.8 | 97% (inactive) | 95.9 | 96.2 | 99% (inactive) | 104% (inactive) | 100% (inactive) | 103 | 99.3
Cc1cc(N2CCCCC2)n2ncc(-c3ccccc3)c2n1 | 97.6% (inactive) | 97.3 | 98.4 | 102% (inactive) | 106 | 102 | 95.7% (inactive) | 95.2% (inactive) | 104% (inactive) | 103 | 103
Cc1ccc(S(=O)(=O)Nc2cc(Cl)c(O)c3ncccc23)cc1 | 95.2% (inactive) | 94.2 | 97.1 | 122% (inactive) | 120 | 126 | 110% (inactive) | 91.2% (inactive) | 97.8% (inactive) | 100 | 96.8
CCc1ccc(C(=O)/C=C/c2ccc([N+](=O)[O-])o2)cc1 | 104% (inactive) | 108 | 103 | 146% (inactive) | 141 | 152 | 180% (active) | 99.1% (inactive) | 154% (active) | 156 | 148
COc1ccc(C(=O)/C=C2/C(=O)Nc3ccccc32)c(OC)c1 | 99.5% (inactive) | 96.7 | 95.2 | 136% (inactive) | 123 | 139 | 97.8% (inactive) | 99.2% (inactive) | 82.2% (inactive) | 83.4 | 77.3
CCCCn1c(-c2csc3c2CCCC3)n[nH]c1=S | 91.5% (inactive) | 88.2 | 94.1 | 122% (inactive) | 117 | 128 | 93.3% (inactive) | 95.6% (inactive) | 80.6% (inactive) | 77.9 | 80.5
COc1ccccc1N1CCN(C(=O)c2ccccc2Oc2ccccc2)CC1 | 96.7% (inactive) | 97 | 95.2 | 91.8% (inactive) | 92.9 | 87.3 | 101% (inactive) | 98.6% (inactive) | 98.6% (inactive) | 97.6 | 93.8

SMILES | GFP response vs DMSO [1] | GFP response vs DMSO [1, 6] [%] | GFP response vs DMSO [1, 7] [%] | GFP response relative to DMSO [2] | GFP response relative to DMSO [2, 8] [%] | GFP response relative to DMSO [2, 9] [%] | GFP response vs DMSO [3] | GFP response, % of DMSO [4] | GFP response, % of DMSO [5] | GFP response, % of DMSO [5, 6] [%] | GFP response, % of DMSO [5, 7] [%]
COc1ccc(OC)c(S(=O)(=O)ON2C(=O)c3ccccc3C2=O)c1 | 105% (inactive) | 98.3 | 93.8 | 156% (active) | 157 | 158 | 114% (inactive) | 96.9% (inactive) | 102% (inactive) | 119 | 87.5
O=C(/C=C/c1ccc(F)cc1)c1ccccc1Br | 98% (inactive) | 98.1 | 98.3 | 112% (inactive) | 112 | 116 | 103% (inactive) | 98.1% (inactive) | 93.4% (inactive) | 93.7 | 89.8
COc1cc(/C=C/c2ccc3c(Br)cc(Br)c(O)c3n2)ccc1O | 101% (inactive) | 107 | 102 | 107% (inactive) | 106 | 108 | 108% (inactive) | 98.6% (inactive) | 99.7% (inactive) | 105 | 89.8
Cc1cc(C)c(C)c(S(=O)(=O)ON2C(=O)c3ccccc3C2=O)c1C | 103% (inactive) | 97.5 | 94.1 | 206% (active) | 170 | 204 | 114% (inactive) | 97.3% (inactive) | 105% (inactive) | 113 | 91
O=C1c2ccccc2C(=O)C2OC12 (stereo not drawn) | 101% (inactive) | 99.6 | 88.1 | 218% (active) | 179 | 201 | 226% (active) | 133% (inactive) | 101% (inactive) | 100 | 85.8
O=C(Oc1c(Cl)cc(Cl)c2cccnc12)c1ccco1 | 103% (inactive) | 89.2 | 100 | 196% (active) | 148 | 199 | 128% (inactive) | 95.9% (inactive) | 95.9% (inactive) | 86.6 | 93.2
O=C(O)c1ccn2c(C(=O)c3ccccc3)c(-c3ccccc3)cc2c1 | 91.1% (inactive) | 88.6 | 95.4 | 113% (inactive) | 112 | 116 | 94.1% (inactive) | 88.2% (inactive) | 96.9% (inactive) | 95.4 | 97.3
CN1C(=O)/C(=N\OC(=O)c2cccc3ccccc23)c2ccccc21 | 102% (inactive) | 99.8 | 93.4 | 163% (active) | 140 | 154 | 110% (inactive) | 88.4% (inactive) | 99.3% (inactive) | 102 | 80.5
COc1ccc(OC)c(CNC(=O)CCC(=O)N2Cc3cccc(OC)c3Oc3ncccc32)c1 | 102% (inactive) | 100 | 101 | 90.6% (inactive) | 94.2 | 95.2 | 105% (inactive) | 109% (inactive) | 102% (inactive) | 101 | 103
CC(=O)Nc1ccc(NC(=O)c2nc(S(=O)(=O)Cc3ccccc3)ncc2Cl)cc1 | 98.5% (inactive) | 99.8 | 96.9 | 106% (inactive) | 105 | 105 | 110% (inactive) | 96.8% (inactive) | 100% (inactive) | 101 | 99.3
COc1cccc(/C=N/Nc2nc(-c3cccnc3)nc3ccccc23)c1 | 94.7% (inactive) | 93.3 | 93.5 | 104% (inactive) | 101 | 106 | 106% (inactive) | 101% (inactive) | 103% (inactive) | 103 | 100
COc1ccccc1-c1noc(CCC(=O)Nc2cccc(C)c2)n1 | 99.9% (inactive) | 100 | 100 | 96.5% (inactive) | 96.5 | 96.5 | 97.5% (inactive) | 90.8% (inactive) | 95% (inactive) | 98.3 | 95.6
CSc1ccc(/C=C/C(=O)c2ccc(NC(C)=O)cc2)cc1 | 111% (inactive) | 93.2 | 94.5 | 111% (inactive) | 104 | 113 | 101% (inactive) | 97.5% (inactive) | 91.5% (inactive) | 90.2 | 82.1
O=C(NC(=S)NNC(=O)[C@H]1C[C@@H]1c1ccccc1)c1cccc(F)c1 | 111% (inactive) | 115 | 110 | 150% (active) | 144 | 147 | 135% (inactive) | 109% (inactive) | 137% (inactive) | 141 | 127
O=C(c1ccccc1)N1CCN(c2ccccc2F)CC1 | 101% (inactive) | 102 | 99.6 | 105% (inactive) | 104 | 96.4 | 103% (inactive) | 99.1% (inactive) | 95.8% (inactive) | 97.6 | 90.4
O=C(O)CCCn1nc(-c2ccccc2)c2ccccc21 | 99% (inactive) | 98.4 | 100 | 112% (inactive) | 112 | 111 | 103% (inactive) | 101% (inactive) | 103% (inactive) | 106 | 96.8
